Bioassay records deposited in PubChem BioAssay by several laboratories.
In the library only some 4.2% were active in any assay of this set; here they are far more common.
WT yeast gro inh: growth inhibition of WT yeast, mitochondrial fusion screen; mitochondrial fusion phenotypic screen, WT strain; AID 1362; inhibition, % at 10 µM; 190,000 tested, 2.1% active; in the data active means inhibition above about 58%; tested in S. cerevisiae
Rad51 HR inh: Rad51 (human) homologous recombination inhibition. AID 1385. 200,000 tested, 0.085% active. hRad51 DNA strand exchange, fluorescence dequenching. inhibition, % at 10 µM. Q06609;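 active means inhibition above 40% at the single screening dose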;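 further: 0% = DMSO control wells and 100% = blanks with heterologous ssDNA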
Target sequence (Q06609 whole entry, looked up): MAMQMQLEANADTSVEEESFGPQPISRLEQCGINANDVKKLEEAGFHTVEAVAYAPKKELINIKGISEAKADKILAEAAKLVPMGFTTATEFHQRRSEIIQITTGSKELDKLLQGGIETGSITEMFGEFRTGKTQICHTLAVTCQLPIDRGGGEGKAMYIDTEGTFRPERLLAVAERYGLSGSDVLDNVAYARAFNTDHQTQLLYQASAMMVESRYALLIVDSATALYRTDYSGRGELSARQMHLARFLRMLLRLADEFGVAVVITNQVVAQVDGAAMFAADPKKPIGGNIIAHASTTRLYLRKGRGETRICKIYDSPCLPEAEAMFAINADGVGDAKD
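Test system – preformed human Rad51 ssDNA filaments · Reagent – Donor/quencher-labelled 47-bp dsDNA substrate · Incubation – 37 °C 15-min filament assembly, 30-min compound preincubation, 15-min exchange · Signal – FRET fluorescence dequenching, excitation 485 nm, emission 520 nm · Read-out – percent inhibition from fluorescence, normalised to plate control and blank means · Benchmarks – plate control and blank wells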
SKKanGAS inh: SKKanGAS growth inhibition. S. pyogenes SKKanGAS, kanamycin growth, BacTiter-Glo, 6 h. 300,000 tested, 1.3% active. inhibition, % at 7.5 µM. AID 1662;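 active means mean replicate score, as percent of positive control median, at least 50; inconclusive means mean below 50 but one replicate at or above 50; inactive means mean and every replicate below 50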;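 further: strain carries kanamycin resistance gene driven by streptokinase promoter and grows in 40 µg/ml kanamycin; loss of luminescence reflects streptokinase promoter inhibition or plain growth inhibition; 0% = median of DMSO wells and 100% = positive control at its reference dose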
Autophagy mod: autophagy modulation, high-content screen; 190,000 tested, 0.98% active; MEF GFP-LC3 puncta imaging; test concentration mostly 10 µM; calls only at 10 µM (by protocol);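 active means percentage of spot-positive cells more than 3 SD above its plate mean, without a fluorescence outlier flag or 80% toxicity; inconclusive means no clear call, values can overlap the other calls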;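 further: spot-positive cell cutoff set from DMSO-treated cells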
Insulin prom up: MIN6 insulin promoter up-regulation; AID 1625; MIN6 insulin promoter-GFP reporter, high-content imaging; stronger effect = higher value; 190,000 tested, 0.3% active; z-score at 5 µM;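 active means z-score above 3 at 5 µM with at least 500 cells counted in the well; inconclusive means wells under 500 cells, flagged as cytotoxic or low count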
Cl transport mod: modulators of human KCC2 chloride dependent transport | Q9H2X9 | KCC2 cells, thallium flux FluoZin-2 fluorescence | B-score of Tl+ flux slope (higher = more flux/activation; lower = inhibition) at 10 µM | 190,000 tested, 2.2% active;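 active means thallium flux slope and its plate-corrected score both differing from the plate sample mean at a set confidence after two filtering rounds, in either direction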;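 further: slope of fluorescence scaled to starting intensity during 10 to 20 s after thallium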
KCC2 sec1: KCC2 (human) modulation, secondary assay; normalised thallium flux (F/F0 slope) at 10 µM; HEK293-KCC2, thallium flux, FluoZin2 fluorescence; stronger effect = higher value; 3,700 tested, 15% active; AID 1713; shares compounds with Cl transport mod;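 active means thallium flux slope above the same plate's solvent-only control mean plus 3 SD; inconclusive means the two replicate wells disagree; inactive means no significant difference from solvent-only control wells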
KCC2 bumet counter: thallium flux despite bumetanide block in KCC2 cells, secondary assay 3. shares compounds with Cl transport mod. HEK293-KCC2 + bumetanide/ouabain, thallium flux FluoZin2; stronger effect = higher value. normalized thallium flux at 10 µM. 3,700 tested, 49% active;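 active means thallium entry rate above the same plate's blocked-transporter control wells by more than 3 SD; inconclusive means the two repeat wells disagree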;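 further: raw slope of fluorescence over initial fluorescence between 10 and 20 s after thallium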
KCC2 sec2: KCC2 (human) modulation, second secondary assay. shares compounds with Cl transport mod. HEK293-KCC2, thallium flux FluoZin2 fluorescence; actives lie on both sides; F/F0 rise rate, 10–20 s post-thallium. normalized thallium flux at 10 µM. 3,700 tested, 23% active;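 active means thallium flux slope more than 3 SD above or below the plate's solvent-only control mean, mostly below; inconclusive means the two repeat wells disagreed; inactive means no significant shift from solvent-only controls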;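 further: raw slope with 0.1% DMSO as baseline and bumetanide as block control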
HEK293 Tl flux: counter-screen for KCC2 modulators: effect in parental HEK293 cells. shares compounds with Cl transport mod. thallium flux FluoZin2, ouabain; baseline-ratio fluorescence slope, 10–20 s after thallium. thallium flux rate (normalised fluorescence) at 10 µM. 3,700 tested, 46% active. AID 1716;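 active means thallium flux rate significantly above the same plate's solvent-only control wells, beyond their mean plus 3 SD; inconclusive means the two replicate wells gave conflicting results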
KCC2 ouabain: confirmation of human KCC2 modulators with ouabain; shares compounds with Cl transport mod; HEK293-KCC2, thallium flux FluoZin2 fluorescence; bidirectional: low = inhibitor, high = activator; raw Tl+ flux slope (below DMSO = inhibition, above = activation) at 10 µM; 3,700 tested, 48% active; AID 1717;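 active means thallium flux slope beyond 3 SD from same-plate DMSO control mean in most replicates, usually higher, sometimes lower; inconclusive means repeat tests gave conflicting results; inactive means no significant difference from controls in most replicates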;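 further: slope of initial-normalized fluorescence between seconds 10 and 20 after thallium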
HEK293 Tl flux2: counter-screen for KCC2 modulators: effect in parental HEK293 cells. shares compounds with Cl transport mod. thallium flux FluoZin-2 fluorescence slope. thallium flux slope at 10 µM. 3,700 tested, 33% active. AID 1718;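 active means thallium flux slope above the same plate's solvent-control mean plus 3 SD in both duplicate wells; inconclusive means duplicate wells that disagreed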;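 further: run without ouabain in cells lacking the KCC2 cotransporter; slope of fluorescence scaled to its starting value between 10 and 20 s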
Numbers without * were called inactive; i = inactive; ? = inconclusive; / = no result given.

SMILES	WT yeast gro inh	Rad51 HR inh	SKKanGAS inh	Autophagy mod	Insulin prom up	Cl transport mod	KCC2 sec1	KCC2 bumet counter	KCC2 sec2	HEK293 Tl flux	KCC2 ouabain	HEK293 Tl flux2
O/N=C\c1cccn1-c1ccc(Br)cc1	7	2	3	i	0.73	/	0.0083	0.006	0.03	0.0059	0.019	0.0097
CCOc1cccnc1Sc1ccccc1	/	/	7	/	/	/	/	/	/	/	/	/
CC1CCCCN1C(=O)CSc1nnc(-c2cccs2)o1 (centres undefined)	/	/	4	/	/	/	/	/	/	/	/	/
c1ccc(-c2nc(N3CCNCC3)nc3ccccc23)cc1	12	-4	2	i	0.19	-0.12	/	/	/	/	/	/
Cc1ccc(Nc2nnc(SCC(=O)c3ccc(Br)s3)s2)c(C)c1	44	-10	29	i	-0.26	-3.9*	0.01	?	?	0.007	0.013*	0.01
CC(/C=N/n1c(-c2ccco2)n[nH]c1=S)=C\c1ccco1	35	1	15	i	-0.27	4.7*	0.0082	0.027*	0.038	0.018*	0.028*	0.02*
CCOC(=O)C1CCCN(C/C(O)=C(\C#N)c2nc(-c3ccc(Cl)cc3)cs2)C1 (centres undefined)	-2	-7	8	i	0	-3.5*	0.0084	0.0047	0.024*	0.0073	0.018*	0.01
O=C(COC(=O)c1cc([N+](=O)[O-])ccc1NCCO)c1ccc(Cl)cc1	3	0	2	i	1	-1.5	/	/	/	/	/	/
Cc1cc(C)c2[nH]c(O)c(N=NC3=NC(=O)CS3)c2c1	/	/	5	/	/	0.51	/	/	/	/	/	/
CCOc1ccccc1N1CCN(CC(O)COc2ccc3c(C)cc(=O)oc3c2)CC1 (centres undefined)	12	0	-4	i	-1.2	6.3*	0.016	0.0044	0.027	0.0065	0.015	0.0099
O=C(N/N=C/c1ccc(-c2cccc(C(F)(F)F)c2)o1)c1cccc(F)c1	66	3	-1	i	0.35	12*	0.0086	0.016*	0.033	0.012*	?	0.01
O=C(NCCCCc1ccccc1)C1CC(c2ccccc2C(F)(F)F)=NO1 (centres undefined)	/	-1	3	/	0	-4.2*	0.008	0.0044	0.023*	0.0064	0.016*	0.0098
CCOC(=O)C1(CC)NC(c2ccc(OC)cc2OC)C2C(=O)N(C)C(=O)C21 (centres undefined)	-12	7	-7	i	0.19	0.05	/	/	/	/	/	/
Cc1cc(-c2nnc(SCC(=O)NC3CCCC3)o2)no1	8	-1	-2	i	-0.23	7.1*	0.0071	0.0047	0.029	0.0072	0.018	0.01
COc1ccccc1CN(Cc1nc2ccccc2c(=O)[nH]1)C(=O)Nc1ccc(C)cc1	/	-1	5	i	0.33	/	/	/	/	/	/	/
CCc1ccc(NC(=O)CCn2c(=O)oc3ccccc32)cc1	-2	3	-2	i	0.29	/	0.0072	0.004	0.028	0.0071	?	0.0095
CN(C(=O)C1CCCN(c2ncnc3c2nc2n3CCCCC2)C1)c1cccc(Cl)c1 (centres undefined)	/	/	-3	/	/	/	/	/	/	/	/	/
CCc1nn(CCCC(=O)N2CCc3ccccc3C2)c(=O)c2cc3occc3n12	23	3	-9	i	-0.05	-5.8*	0.0075	0.006	0.03	0.0062	0.014*	0.01
COc1ccccc1N1CCNC(C)C1=O (centres undefined)	/	/	0	/	/	/	/	/	/	/	/	/
